In ChEMBL document CHEMBL4387709, “Discovery of Quinoline Analogues as Potent Antivirals against Enterovirus D68 (EV-D68)” (J Med Chem, 2019):
pEC50: −log10 of the molar value. Active and inactive are the calls of the source. The rule behind the calls is not given here.

Tests used:
[1] = test system: RD; experiment: Cytotoxicity against human RD cells after 3 days by neutral red dye-based photometric method; type: cell-based; details: rd, 72 h
[2] = test system: enterovirus D68; experiment: Antiviral activity against Enterovirus D68 US/MO/14-18947 infected in human A172 cells assessed as inhibition of virus-induced cytopathic effect incubated for 5 mins under shaking condition and measured after 3 days by neutral red dye-based photometric method; type: functional, organism-based; details: Enterovirus D, US/MO/14-18947, A 172
Summary of the method: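 A172 cells (DMEM, 10% FBS) grown ~90% confluent, infected with EV-D68 at ~MOI 0.3 in DMEM/2% FBS/30 mM MgCl2 and kept at 33 °C. P/S and compounds added 1 h later. Brief orbital shaking, then 3-day incubation. Neutral red staining with 540 nm absorbance. EC50 from best-fit dose-response curves in triplicate.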

[3] = test system: A 172; experiment: Cytotoxicity against human A172 cells after 3 days by neutral red dye-based photometric method; type: cell-based; details: a 172, 72 h
Summary of the method: (§1)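 Uninfected cells run as in the CPE assay (33 °C, 3 days, same media) with compound. Viability by neutral red staining and 540 nm absorbance. CC50 from dose-response curves, triplicate experiments.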

[4] = Selectivity index, ratio of CC50 for human RD cells to EC50 for Enterovirus D68 US/MO/14-18947 infected in human RD cells; type: toxicity, cell-based; details: read-out: Ratio CC50/EC50
[5] = test system: RD; experiment: Inhibition of 2C protein in Enterovirus D68 US/KY/14-18953 infected in human RD cells assessed as reduction of VP1 expression at 1 uM measured at 9 hrs post infection by Western blot analysis; type: cell-based
Summary of the method: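 Equal protein separated and blotted to PVDF. Probed with rabbit anti-VP1 and mouse anti-GAPDH (1:3,000), HRP secondary, chemiluminescent detection. Mean of two independent experiments ± SD.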

[6] = test system: enterovirus D68; experiment: Antiviral activity against Enterovirus D68 […] infected in human RD cells assessed as inhibition of virus-induced cytopathic effect incubated for 5 mins under shaking condition and measured after 3 days by neutral red dye-based photometric method; type: functional, organism-based; details: Enterovirus D
Summary of the method: (§2)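 RD cells seeded one day ahead to ~90% confluence, PBS (Mg/Ca) wash, infected at ~MOI 0.01 with EV-D68 in DMEM/2% FBS/30 mM MgCl2 at 33 °C, 5% CO2. Compounds and 1% P/S added after 1 h. Plates shaken ~5 min, held 3 days, viable cells stained with neutral red (66 µg/ml), A540 read. EC50 from dose-response fits, triplicates.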

[7] = Selectivity index, ratio of CC50 for human RD cells to EC50 for Enterovirus D68 […] infected in human RD cells; type: toxicity, cell-based; details: read-out: Ratio CC50/EC50
Summary of the method: (§3)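 RD cells in DMEM with 10% FBS were infected at about 90% confluency at MOI about 0.01, giving full CPE by 3 days, in DMEM with 2% FBS and 30 mM MgCl2 at 33 °C. Compounds and P/S were added 1 h after infection. Viability was read by neutral red uptake (A540). CC50 came from uninfected cells. Means were from triplicates, and SI = CC50/EC50.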

[8] = test system: A549; experiment: Cytotoxicity against human A549 cells after 3 days by neutral red dye-based photometric method; type: cell-based; details: a549, 72 h; summary of the method: as §1
[9] = Selectivity index, ratio of CC50 for human A172 cells to EC50 for Enterovirus D68 US/MO/14-18947 infected in human A172 cells; type: toxicity, cell-based; details: read-out: Ratio CC50/EC50
Summary of the method: (§4)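 A172 cells kept in DMEM with 10% FBS and 1% P/S, grown to about 90% confluency, then infected at MOI about 0.3 in DMEM with 2% FBS and 30 mM MgCl2 at 33 °C. After 1 h, P/S and compounds were added. Viable cells were stained with neutral red after 3 days (A540). CC50 came from the same assay without virus. EC50 and CC50 were fitted from triplicate dose-response data, and SI = CC50/EC50.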

[10] = test system: enterovirus D68; experiment: Antiviral activity against Enterovirus D68 US/IL/14-18956 infected in human RD cells assessed as inhibition of virus-induced cytopathic effect incubated for 5 mins under shaking condition and measured after 3 days by neutral red dye-based photometric method; type: functional, organism-based; details: Enterovirus D, US/IL/14-18956, RD; summary of the method: as §2
[11] = test system: enterovirus D68; experiment: Antiviral activity against Enterovirus D68 US/MO/14-18949 infected in human RD cells assessed as inhibition of virus-induced cytopathic effect incubated for 5 mins under shaking condition and measured after 3 days by neutral red dye-based photometric method; type: functional, organism-based; details: Enterovirus D, US/MO/14-18949, RD; summary of the method: as §2
[12] = test system: HeLa; experiment: Cytotoxicity against human HeLa cells after 3 days by neutral red dye-based photometric method; type: cell-based; details: 72 h; summary of the method: as §1
[13] = Selectivity index, ratio of CC50 for human RD cells to EC50 for Enterovirus D68 US/IL/14-18956 infected in human RD cells; type: toxicity, cell-based; details: read-out: Ratio CC50/EC50; summary of the method: as §3
[14] = test system: Influenza A virus; experiment: Antiviral activity against Influenza A virus (A/California/07/2009(H1N1)) at 10 uM after 2 days by plaque assay; type: functional, organism-based
[15] = Selectivity index, ratio of CC50 for human A172 cells to EC50 for Enterovirus D68 US/KY/14-18953 infected in human A172 cells; type: toxicity, cell-based; details: read-out: Ratio CC50/EC50; summary of the method: as §4
[16] = test system: enterovirus D68; experiment: Antiviral activity against Enterovirus D68 US/MO/14-18947 infected in human RD cells assessed as inhibition of virus-induced cytopathic effect incubated for 5 mins under shaking condition and measured after 3 days by neutral red dye-based photometric method; type: functional, organism-based; details: Enterovirus D, US/MO/14-18947, RD; summary of the method: as §2
[17] = test system: enterovirus D68; experiment: Antiviral activity against Enterovirus D68 US/KY/14-18953 infected in human SH-SY5Y cells assessed as inhibition of virus-induced cytopathic effect incubated for 5 mins under shaking condition and measured after 3 days by neutral red dye-based photometric method; type: functional, organism-based; details: Enterovirus D, US/KY/14-18953, SH-SY5Y
Summary of the method: (§5)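 Virus at ~MOI 1 applied to SH-SY5Y cells (50% DMEM/50% F-12, 10% FBS) at ~90% confluence in DMEM/2% FBS/30 mM MgCl2 at 33 °C. Compounds added after 1 h with 1% P/S, shaken ~5 min, incubated 3 days. Viability read by neutral red uptake (A540). EC50 fitted from dose-response, triplicate.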

[18] = test system: RD; experiment: Inhibition of 2C protein in Enterovirus D68 US/KY/14-18953 infected in human RD cells assessed as reduction of VP1 expression at 1 uM measured at 9 hrs post infection by DAPI-staining based microscopy; type: cell-based
Summary of the method: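 Fixed at 9 hpi (4% formaldehyde), 0.2% Triton X-100 permeabilized, blocked with 10% bovine serum. Stained with rabbit anti-VP1 plus Alexa-488 secondary, nuclei with 300 nM DAPI. Confocal microscopy.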

[19] = test system: enterovirus D68; experiment: Antiviral activity against Enterovirus D68 US/MO/14-18947 infected in human SH-SY5Y cells assessed as inhibition of virus-induced cytopathic effect incubated for 5 mins under shaking condition and measured after 3 days by neutral red dye-based photometric method; type: functional, organism-based; details: Enterovirus D, US/MO/14-18947, SH-SY5Y; summary of the method: as §5

O=C(NCCN1CCCC1)c1cc(-c2cccs2)nc2ccccc12
CC50 [1]: 40000 nM | pEC50 [2]: 6.70 | CC50 [3]: 65400 nM | selectivity ratio [4]: 667 | inhibition [5]: Active | pEC50 [6]: 7.15 | selectivity ratio [7]: 571 | CC50 [8]: 83200 nM | selectivity ratio [9]: 327 | pEC50 [10]: 7.30 | pEC50 [11]: 7.30 | CC50 [12]: 41700 nM | selectivity ratio [13]: 800 | Activity [14]: inactive | selectivity ratio [15]: 1310 | pEC50 [16]: 7.22 | pEC50 [17]: 7.00 | inhibition [18]: Active | pEC50 [19]: 7.70
